Screening results: PubChem, Johns Hopkins Ion Channel Center
Sampled rows, rich in hits. Any-hit rate of the full collection: about 3.1%.
KCNK3 block: human KCNK3 channel inhibition, primary screen. O14649. CHO-KCNK3 thallium flux, FluxOR fluorescence; active compounds read low. B-score at 10 µM. actives 0.84% (n = 340,000). AID 602410;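 active = B-score under library mean minus 4 SD, starting fluorescence ratio at most library mean plus 5 SD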;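 note: more negative B-score means stronger inhibition of thallium flux through KCNK3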
KCNK9 inh: blocks the human KCNK9 two-pore domain potassium channel. Q9NPC2. HEK293 KCNK9, FluxOR thallium flux fluorescence; active compounds read low. B-score at 10 µM. actives 1.2% (n = 310,000). AID 488922;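 active = ratio B-score over 3 SD below the library mean, with starting fluorescence within 5 SD of its mean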;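 note: negative B-score means less thallium flux so channel inhibition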
Target sequence (Q9NPC2 whole entry, looked up, the tested form may be a part): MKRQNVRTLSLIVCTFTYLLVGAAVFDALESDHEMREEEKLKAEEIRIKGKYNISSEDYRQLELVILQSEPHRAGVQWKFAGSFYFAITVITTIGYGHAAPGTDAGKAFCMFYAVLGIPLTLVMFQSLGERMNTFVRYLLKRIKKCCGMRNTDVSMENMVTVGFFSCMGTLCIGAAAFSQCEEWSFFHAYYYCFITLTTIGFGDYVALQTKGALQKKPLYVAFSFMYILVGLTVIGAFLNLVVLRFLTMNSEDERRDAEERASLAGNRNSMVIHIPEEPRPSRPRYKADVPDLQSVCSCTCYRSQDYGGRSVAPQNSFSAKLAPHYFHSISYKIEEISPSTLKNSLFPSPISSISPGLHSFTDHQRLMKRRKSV
hERG protect: hERG (human) protection from proarrhythmic block; activation (rescue from dofetilide block), less the hit threshold, % at 10 µM; AID 1511; CHO-hERG, FluxOR thallium flux, dofetilide IC70 present; actives 0.51% (n = 310,000);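 active = activation above the mean of controls blocked by dofetilide plus 5 SD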;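 note: thallium influx through hERG after potassium depolarization seen as dye fluorescence rise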
KCNQ1 inh: human KCNQ1 channel inhibition; AID 2642; actives 1.3% (n = 310,000); B-score at 10 µM; CHO-K1 KCNQ1, FluxOR thallium flux fluorescence; active compounds read high;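 active = compounds whose thallium flux B-score, printed positive for inhibition, exceeds three library SD while starting fluorescence stays within three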;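 note: channel opened by potassium depolarization with thallium stimulus after 20 min compound exposure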
KCNQ1 pot: human KCNQ1 channel potentiation or activation. CHO-K1 KCNQ1, thallium flux FluxOR fluorescence; active compounds read high. B-score at 10 µM. actives 0.35% (n = 310,000);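 active = fluorescence ratio B-score, a plate-corrected score, at least three library SD, with initial intensity B-score within 5 SD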
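System: CHO-K1 cells stably expressing KCNQ1 / Medium: assay buffer for compound exposure, DMSO matched across wells / Reagent: thallium- and potassium-containing depolarizing buffer / Compound: one concentration, matched DMSO / Incubation: 20 min compound pretreatment at room temperature / Measured by: kinetic FluxOR fluorescence, 10 s baseline plus 110 s post-stimulus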
KCNK9 block conf: confirmation of human KCNK9 potassium channel inhibitors. shares compounds with KCNK9 inh. HEK293 KCNK9 cells, FluxOR thallium flux fluorescence. inhibition, % at 10 µM. actives 43% (n = 4,900). AID 492992;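 active = thallium signal inhibited by more than 5 SD of the compound-free buffer control wells, on both duplicate plates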;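 note: 0% = assay buffer control wells without compound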
Kir2-1 spec: selectivity of KCNK9 modulators against mouse Kir2.1 | shares compounds with KCNK9 inh | Kir2.1 cells, FluxOR thallium flux fluorescence | inhibition, % at 10 µM | actives 4% (n = 4,900) | AID 492993;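 active = thallium signal drop more than 5 SD beyond the mean of the no-compound control wells, seen in both duplicate plates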;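 note: signal is fluorescence rise after thallium addition divided by baseline fluorescence; plate controls were assay buffer only for no effect and full block by chlorpromazine control for full effect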
KCNK9 uninduced: second check of KCNK9 modulator effects in non-induced HEK293 cells; shares compounds with KCNK9 inh; FluxOR thallium flux; inhibition, % at 10 µM; actives 40% (n = 4,900); AID 492997;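 active = thallium signal drop beyond 5 SD of the untreated control mean, on both duplicate plates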;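 note: plate controls were buffer only IC0 wells for no effect and SID17386958 at its maximal inhibitory level for full effect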
* marks the source's active call; other numbers are inactive results; i = inactive; x = not tested or not shown.

SMILES	KCNK3 block	KCNK9 inh	hERG protect	KCNQ1 inh	KCNQ1 pot	KCNK9 block conf	Kir2-1 spec	KCNK9 uninduced
CCCCn1c(N)c(N(CCOC)C(=O)c2cc3c(s2)CCC3)c(=O)[nH]c1=O	i	i	-13	i	i	x	x	x
CC(C)n1nc(C(=O)Nc2nnc(SCc3c(Cl)cccc3Cl)s2)c2ccccc2c1=O	i	i	-15	i	i	i	i	i
CC(C(=O)NCc1cccc(Cl)c1)N1C(=O)c2ccccc2C1=O (stereo not given)	i	i	-1	i	i	x	x	x
CCOC(=O)c1c(-c2cccs2)csc1NC(=O)COC(=O)c1c(C)noc1C	-8.9*	i	-17	i	i	i	i	i
O=C(c1cccc(C(F)(F)F)c1)C1CCCN(Cc2cccn2-c2ncccn2)C1 (stereo not given)	i	i	-24	i	i	i	i	i
Cc1cc(C(F)(F)F)nc(-n2cc(-c3ccccc3)nn2)n1	i	i	-11	i	i	x	x	x
COc1ccccc1N1CCN(CCN2C(=O)CC(=C3c4ccccc4-c4ccccc43)C2=O)CC1	x	i	-12	i	i	i	i	i
CCOc1ccc(N(C)S(=O)(=O)c2cc(-c3cc(C)no3)ccc2C(C)C)cc1	i	-9.5*	-19	i	i	52%*	i	42%*
COc1cc(OC)cc(C(=O)N[C@H](C(=O)OCC(=O)Nc2ccc(F)c(F)c2)C(C)C)c1	i	i	-6	i	i	x	x	x
Cc1nn(-c2ccccc2)c(Cl)c1/C=N/NC(=O)OC(C)(C)C	i	-11*	-9	i	i	49%*	i	i
CCOC(=O)c1sc2nc(COC(=O)c3c(F)cccc3F)[nH]c(=O)c2c1C	i	i	-9	i	i	x	x	x
O=C(c1ccc2c(c1)OCO2)N1CCC2(CC1)Oc1ccc(F)cc1C(=O)C21CC(c2ccccc2)=NO1 (stereo not given)	i	i	-2	i	i	x	x	x
CCOC(=O)CN1NC2(CCC(C)CC2)NC1=S (stereo not given)	i	i	-8	i	i	x	x	x
O=C(CN(c1cccc(C(F)(F)F)c1)S(=O)(=O)c1ccc(Cl)c([N+](=O)[O-])c1)NCc1ccccc1Cl	i	-8.3*	-8	i	i	42%*	i	36%*
CCCCN1CC[C@H]2C=CC[C@@H](C(=O)Nc3ccc(Cl)cc3Cl)[C@H]2C1=O	i	i	-11	i	i	i	i	i
CC(=O)c1cccc(NCC(=O)Nc2cccc(S(=O)(=O)N3CCCCC3)c2)c1	i	i	-14	i	i	x	x	x
COc1ccc(N(CC(=O)NCC2CCCO2)S(=O)(=O)c2ccccc2)cc1OC (stereo not given)	i	i	-5	i	i	x	x	x
CCCCN(C)C(=O)CSc1nc(NCc2ccc(OC)cc2)c2ccccc2n1	i	i	-12	i	i	i	i	i
O=C(c1cc(-c2ccccc2)nn1-c1ccccc1)N1CCN(S(=O)(=O)c2cccc(F)c2)CC1	i	i	-9	i	i	x	x	x
Cc1csc(NC(C)c2nc3cc(C(F)(F)F)ccc3n2CCCO)n1 (stereo not given)	i	i	-6	i	i	x	x	x
Cc1cc(=O)oc2cc(OCC(=O)N3CCOCC3)c(Cl)cc12	i	x	x	x	x	x	x	x
COc1ccc2[nH]c(C)c(CCN(Cc3cccs3)C(=S)Nc3cccc(F)c3)c2c1	-12*	-14*	-20	i	i	55%*	i	31%*
COc1ccccc1-n1c2nc3ccccc3nc2c2c(=O)n(-c3cc(C)cc(C)c3)cnc21	i	-8.5*	-10	i	i	i	i	25%*
CCCCN1C(=O)/C(=C/C=C2\SCCN2C)SC1=S	i	i	-16	i	i	x	x	x
CCN(CC)S(=O)(=O)c1cccc(-c2nnc(SCCCC(=O)c3ccccc3)o2)c1	i	i	-19	i	i	i	i	i
SMILES	KCNK3 block	KCNK9 inh	hERG protect	KCNQ1 inh	KCNQ1 pot	KCNK9 block conf	Kir2-1 spec	KCNK9 uninduced
COc1ccccc1OCC(=O)N(Cc1nc(-c2ccc(Cl)cc2)no1)C(C)C	i	i	-8	i	i	x	x	x
Cc1cc(Cl)ccc1OC(C)C(=O)N1CCCN(C(=O)C(C)Oc2ccc(Cl)cc2C)CC1 (stereo not given)	i	-15*	-6	i	i	58%*	i	30%*
CCOC(=O)c1cc(NC(=O)Nc2ccc(Br)cc2)c(C)nc1C	i	i	-5	i	i	i	i	i
CC(C)CC1NC(=O)C(CC(C)C)N(CO)C1=O (stereo not given)	i	x	x	x	x	x	x	x
COC(=O)C(C)NC(=O)C12CC3CC(C1)CC(c1ccc(C)cc1)(C3)C2 (stereo not given)	i	i	-4	i	i	i	i	i
CCOc1ccccc1NC(=O)c1cccc(NC(=O)c2ccco2)c1	-9.9*	-9.4*	-3	i	i	45%*	i	i
Cc1ccccc1OCCN1CCC(Cc2ccccc2)CC1	i	i	-14	i	i	i	i	i
Cc1nc(NCC(c2ccccc2)N(C)C)c2c(C)c(C)sc2n1 (stereo not given)	i	i	-11	i	i	i	i	i
Cc1ccc(CN2CCN(/N=C/C=C/c3ccccc3[N+](=O)[O-])CC2)cc1	i	i	-10	i	i	i	i	i
C=CCOc1ccc(/C=C2\SC(=S)N(NS(=O)(=O)c3ccc(C)cc3)C2=O)cc1	i	i	-4	i	24*	i	i	i
N=c1c2c(-c3ccccc3)c(-c3ccccc3)n(Cc3ccco3)c2ncn1Cc1ccccc1	i	-15*	-31	10*	i	60%*	52%*	28%*
O=C1CCC/C=C\C[C@@H](CC(=O)N(CCO)Cc2ccccc2)C(=O)N[C@H](c2ccccc2)CO1	i	x	x	x	x	x	x	x
Cc1cccc(-n2c(C)cc(/C=N/n3cnnc3)c2C)c1	i	i	-7	i	i	x	x	x
COc1ccc(OC)c(NC(=S)N(CCc2c(C)[nH]c3ccccc23)Cc2cccs2)c1	i	-9.1*	-8	i	i	32%*	i	31%*
COc1ccc(OC)c(C=Nc2ccccc2-c2nc3ccccc3[nH]2)c1	i	-8.4*	-14	i	i	39%*	i	28%*
CCOc1ccccc1CNC(=O)c1cc2oc3ccccc3c2n1CC	i	-9.1*	-11	i	i	50%*	i	30%*
CN(Cc1ccccc1)C(=O)C1CCCN(Cc2ccc(Cl)cc2)C1 (stereo not given)	i	i	-4	i	i	x	x	x
CC(C)=CCc1c(O)ccc(C2COc3c(CC=C(C)C)c(O)cc(O)c3C2=O)c1O (stereo not given)	i	-24*	-18	i	i	66%*	i	28%*
Cc1cc(C)n(-c2ccc(F)cc2)c(=O)c1C(=O)O	i	i	-14	i	i	x	x	x
CN(Cc1nc2ccccc2c(=O)[nH]1)C(=O)c1ccc(S(=O)(=O)N2CCCC2)cc1	i	x	x	x	x	x	x	x
